For one data set, the system named is U937 cells. As to the kind of experiment: CellTiter-Glo Luminescent cell viability assay. The conditions noted are these: Homo sapiens, U-937, 72 h, read-out: Percent inhibition at different concentrations of compounds (antiproliferative). The data set is classed as cell-based, human. The method, boiled down:
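Human myeloid leukaemia U937 cells exposed to a range of test compound concentrations for 72 h, with Mitomycin C as positive control and DMSO diluent as negative control. CellTiter-Glo reagent added at an equal volume to the medium, mixed 2 min for lysis, then held 10 min at room temperature before luminescence was read. Viability was computed as RLU test ×100/RLU control. Half-maximal inhibitory concentration was fitted from the dose series.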

Data set [1] can be described thus: LDH release cytotoxicity assay. The data set is classed as cell-based. The conditions noted are these: human, U937 cells. The method, boiled down:
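U937 cells were plated in 96-well format and given various test compound concentrations, with Triton X100 as positive cytotoxicity control, for 4 h at 37 °C. Plates were spun 5 min at 1000 RPM, and supernatant was moved to a fresh plate with LDH detection reagent for 10 min at room temperature in the dark. Optical density was then read, and half-maximal concentration was derived from the doses.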

Consider `COC(=O)COc1ccc(NC(=O)C2(c3ccc(Cl)cc3)CC2)c(C)c1` [Compound 8n, Methyl 2-(4-(1-(4-chlorophenyl)cyclopropane-1-carboxamido)-3-methylphenoxy)acetate], for which, in the data set on U937 cells, the inhibition at 25 µM is 28%, the inhibition at 50 µM worked out at 33%, the inhibition at 100 µM is 101% and the inhibition at 200 µM was 101%. In data set [1], the inhibition at 4 h, 12.5 µM came to 0%; the inhibition at 4 h, 25 µM was -1%; the inhibition at 4 h, 50 µM is 1%; the inhibition at 4 h, 100 µM is -1%.

Take `COC(=O)COc1ccc(NC(=O)C2(c3cccc(C)c3)CC2)cc1` [Compound 8f, Methyl 2-(4-(1-(m-tolyl)cyclopropane-1-carboxamido)phenoxy)acetate]: in the data set on U937 cells, the inhibition at 25 µM turned out to be 34%, the inhibition at 50 µM is 36%, the inhibition at 100 µM came to 32% and the inhibition at 200 µM came out at 100%. Moreover, in data set [1], the inhibition at 4 h, 12.5 µM was -1%; the inhibition at 4 h, 25 µM was -1%; the inhibition at 4 h, 50 µM worked out at 0%; the inhibition at 4 h, 100 µM turned out to be 0%.

The values are drawn from paper PMC9898299 (Heliyon, 2023).
